Key:
Assay type in all cases: functional
HOP-92 = experiment: Growth inhibition of human HOP92 cells at 10 uM after 48 hrs by SRB assay relative to control; details: HOP-92, 48 h, read-out: GI
In short: (§1)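 Screened at the National Cancer Institute by the standard NCI protocol using the sulforhodamine B assay, which measures cellular protein. Single dose of 10 µM. Result is percent growth inhibition; values above 100% mean cell number fell below the initial population. Values are the average of duplicates.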

HCT-116 = experiment: Growth inhibition of human HCT116 cells at 10 uM after 48 hrs by SRB assay relative to control; details: HCT-116, 48 h, read-out: GI; in short: as §1
SNB-75 = experiment: Growth inhibition of human SNB75 cells at 10 uM after 48 hrs by SRB assay relative to control; details: SNB-75, 48 h, read-out: GI
In short: (§2)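 NCI screen against its human cancer cell line panel by the standard NCI protocol, SRB protein stain. Single dose of 10 μM. Percent growth inhibition versus control; values above 100% mean the cell population fell below the starting number. Each value is the mean of duplicates.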

NCI-H322M = experiment: Growth inhibition of human NCI-H322M cells at 10 uM after 48 hrs by SRB assay relative to control; details: read-out: GI; in short: as §1
UO-31 = experiment: Growth inhibition of human UO31 cells at 10 uM after 48 hrs by SRB assay relative to control; details: UO-31, 48 h, read-out: GI; in short: as §2
NCI/ADR-RES = experiment: Growth inhibition of human NCI/ADR-RES cells at 10 uM after 48 hrs by SRB assay relative to control; details: read-out: GI; in short: as §1
Malme-3M = experiment: Growth inhibition of human MALME-3M cells at 10 uM after 48 hrs by SRB assay relative to control; details: read-out: GI; in short: as §1
CAKI-1 = experiment: Growth inhibition of human Caki1 cells at 10 uM after 48 hrs by SRB assay relative to control; details: CAKI-1, 48 h, read-out: GI; in short: as §1
SK-MEL-28 = experiment: Growth inhibition of human SK-MEL-28 cells at 10 uM after 48 hrs by SRB assay relative to control; details: SK-MEL-28, 48 h, read-out: GI; in short: as §1
CCRF-CEM = experiment: Growth inhibition of human CCRF-CEM cells at 10 uM after 48 hrs by SRB assay relative to control; details: read-out: GI; in short: as §1
OVCAR-3 = experiment: Growth inhibition of human OVCAR3 cells at 10 uM after 48 hrs by SRB assay relative to control; details: OVCAR-3, 48 h, read-out: GI; in short: as §1
MCF7 = experiment: Growth inhibition of human MCF7 cells at 10 uM after 48 hrs by SRB assay relative to control; details: MCF7, 48 h, read-out: GI; in short: as §1
UACC-62 = experiment: Growth inhibition of human UACC62 cells at 10 uM after 48 hrs by SRB assay relative to control; details: UACC-62, 48 h, read-out: GI; in short: as §2
COLO 205 = experiment: Growth inhibition of human COLO205 cells at 10 uM after 48 hrs by SRB assay relative to control; details: COLO 205, 48 h, read-out: GI; in short: as §1
HL-60(TB) = experiment: Growth inhibition of human HL-60(TB) cells at 10 uM after 48 hrs by SRB assay relative to control; details: HL-60, 48 h, read-out: GI
In short: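 Run at NCI under its standard single-dose protocol against a leukemia cell panel. Cells were exposed to 10 µM; growth was read by sulforhodamine B staining of cellular protein and expressed as % growth inhibition versus untreated control. Values above 100% mean the cell population fell below the starting count (cytocidal). Each value is the average of duplicates.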

RPMI-8226 = experiment: Growth inhibition of human RPMI8226 cells at 10 uM after 48 hrs by SRB assay relative to control; details: RPMI-8226, 48 h, read-out: GI; in short: as §1
NCI-H23 = experiment: Growth inhibition of human NCI-H23 cells at 10 uM after 48 hrs by SRB assay relative to control; details: NCI-H23, 48 h, read-out: GI; in short: as §1
U-251 = experiment: Growth inhibition of human U251 cells at 10 uM after 48 hrs by SRB assay relative to control; details: U-251, 48 h, read-out: GI; in short: as §2
UACC-257 = experiment: Growth inhibition of human UACC257 cells at 10 uM after 48 hrs by SRB assay relative to control; details: UACC-257, 48 h, read-out: GI; in short: as §2
HT-29 = experiment: Growth inhibition of human HT-29 cells at 10 uM after 48 hrs by SRB assay relative to control; details: HT-29, 48 h, read-out: GI; in short: as §1
HOP-62 = experiment: Growth inhibition of human HOP62 cells at 10 uM after 48 hrs by SRB assay relative to control; details: HOP-62, 48 h, read-out: GI; in short: as §1
SN12C = experiment: Growth inhibition of human SN12C cells at 10 uM after 48 hrs by SRB assay relative to control; details: read-out: GI; in short: as §1
SF-295 = experiment: Growth inhibition of human SF295 cells at 10 uM after 48 hrs by SRB assay relative to control; details: SF-295, 48 h, read-out: GI; in short: as §1
SK-MEL-5 = experiment: Growth inhibition of human SK-MEL-5 cells at 10 uM after 48 hrs by SRB assay relative to control; details: SK-MEL-5, 48 h, read-out: GI; in short: as §1
SF-539 = experiment: Growth inhibition of human SF539 cells at 10 uM after 48 hrs by SRB assay relative to control; details: SF-539, 48 h, read-out: GI; in short: as §1
OVCAR-4 = experiment: Growth inhibition of human OVCAR4 cells at 10 uM after 48 hrs by SRB assay relative to control; details: OVCAR-4, 48 h, read-out: GI; in short: as §1
Hs-578T = experiment: Growth inhibition of human Hs 578T cells at 10 uM after 48 hrs by SRB assay relative to control; details: read-out: GI; in short: as §1
HCC 2998 = experiment: Growth inhibition of human HCC2998 cells at 10 uM after 48 hrs by SRB assay relative to control; details: HCC 2998, 48 h, read-out: GI; in short: as §1
DU-145 = experiment: Growth inhibition of human DU145 cells at 10 uM after 48 hrs by SRB assay relative to control; details: DU-145, 48 h, read-out: GI; in short: as §1
IGROV-1 = experiment: Growth inhibition of human IGROV1 cells at 10 uM after 48 hrs by SRB assay relative to control; details: IGROV-1, 48 h, read-out: GI; in short: as §1
MDA-MB-435 = experiment: Growth inhibition of human MDA-MB-435 cells at 10 uM after 48 hrs by SRB assay relative to control; details: MDA-MB-435, 48 h, read-out: GI; in short: as §1
K562 = experiment: Growth inhibition of human K562 cells at 10 uM after 48 hrs by SRB assay relative to control; details: K562, 48 h, read-out: GI; in short: as §1
SNB-19 = experiment: Growth inhibition of human SNB19 cells at 10 uM after 48 hrs by SRB assay relative to control; details: SNB-19, 48 h, read-out: GI; in short: as §2

| SMILES | inhibition of growth at 10 µM (HOP-92) [%] | inhibition of growth at 10 µM (HCT-116) [%] | inhibition of growth at 10 µM (SNB-75) [%] | inhibition of growth at 10 µM (NCI-H322M) [%] | inhibition of growth at 10 µM (UO-31) [%] | inhibition of growth at 10 µM (NCI/ADR-RES) [%] | inhibition of growth at 10 µM (Malme-3M) [%] | inhibition of growth at 10 µM (CAKI-1) [%] | inhibition of growth at 10 µM (SK-MEL-28) [%] | inhibition of growth at 10 µM (CCRF-CEM) [%] | inhibition of growth at 10 µM (OVCAR-3) [%] | inhibition of growth at 10 µM (MCF7) [%] | inhibition of growth at 10 µM (UACC-62) [%] | inhibition of growth at 10 µM (COLO 205) [%] | inhibition of growth at 10 µM (HL-60(TB)) [%] | inhibition of growth at 10 µM (RPMI-8226) [%] | inhibition of growth at 10 µM (NCI-H23) [%] | inhibition of growth at 10 µM (U-251) [%] | inhibition of growth at 10 µM (UACC-257) [%] | inhibition of growth at 10 µM (HT-29) [%] | other results |
| --- | --- | --- | --- | --- | --- | --- | --- | --- | --- | --- | --- | --- | --- | --- | --- | --- | --- | --- | --- | --- | --- |
| COc1cc2oc(-c3cccc(C(=O)Nc4ccccc4)c3)cc(=O)c2c(OC)c1OC | 29.2 | 18.3 | 7.02 | 17.7 | 35.6 | 18.2 | 12.5 | 4.59 | 8.31 | 35.1 | 12.3 | 7.49 | 29.8 | 2.76 | 12.7 | 59.4 | 7.79 | 9.89 | 5.48 | 11.5 | inhibition of growth at 10 µM (HOP-62): 13.7%; inhibition of growth at 10 µM (SN12C): 27.3%; inhibition of growth at 10 µM (SF-295): 4.34%; inhibition of growth at 10 µM (SK-MEL-5): 35.3%; inhibition of growth at 10 µM (SF-539): 19.8%; inhibition of growth at 10 µM (OVCAR-4): 1.91%; inhibition of growth at 10 µM (Hs-578T): 8%; inhibition of growth at 10 µM (HCC 2998): 1.29%; inhibition of growth at 10 µM (DU-145): 12.2%; inhibition of growth at 10 µM (IGROV-1): 19.4%; inhibition of growth at 10 µM (MDA-MB-435): 8.87%; inhibition of growth at 10 µM (K562): 29.6%; inhibition of growth at 10 µM (SNB-19): 4.37% |
| COc1ccc(NC(=O)c2cccc(-c3cc(=O)c4c(OC)c(OC)c(OC)cc4o3)c2)cc1 | 52.7 | 36.6 | 19.7 | 24.5 | 56.1 | 47.2 | 21.4 | 63.7 | 28.7 | 50.7 | 54.3 | 21.1 | 35.2 | 30.6 | 21.2 | 87.5 | 28.7 | 13.9 | -2.76 | 32.9 | inhibition of growth at 10 µM (HOP-62): 31%; inhibition of growth at 10 µM (SN12C): 35%; inhibition of growth at 10 µM (SF-295): 33.6%; inhibition of growth at 10 µM (SK-MEL-5): 59.1%; inhibition of growth at 10 µM (SF-539): 27.7%; inhibition of growth at 10 µM (OVCAR-4): 15.3%; inhibition of growth at 10 µM (Hs-578T): 41.6%; inhibition of growth at 10 µM (HCC 2998): 26.3%; inhibition of growth at 10 µM (DU-145): 26.3%; inhibition of growth at 10 µM (IGROV-1): 38.7%; inhibition of growth at 10 µM (MDA-MB-435): 23.8%; inhibition of growth at 10 µM (K562): 50.4%; inhibition of growth at 10 µM (SNB-19): 8.54% |
| COc1ccccc1C(=O)Nc1cccc(-c2cc(=O)c3c(O)c(OC)c(OC)cc3o2)c1 | 5.45 | 11.7 | 16.4 | 8.64 | 15.2 | 5.26 | -12.7 | 9.48 | -1.9 | 5.53 | -14.6 | -1.88 | 30.2 | -7.03 | 0.6 | 21.6 | 1.58 | 33.1 | 31.9 | 2.63 | inhibition of growth at 10 µM (HOP-62): 16.5%; inhibition of growth at 10 µM (SN12C): 5.29%; inhibition of growth at 10 µM (SF-295): 6.16%; inhibition of growth at 10 µM (SK-MEL-5): 13.4%; inhibition of growth at 10 µM (SF-539): 9.52%; inhibition of growth at 10 µM (OVCAR-4): -5.24%; inhibition of growth at 10 µM (Hs-578T): 11.4%; inhibition of growth at 10 µM (HCC 2998): -9.63%; inhibition of growth at 10 µM (DU-145): -2.87%; inhibition of growth at 10 µM (IGROV-1): 3.04%; inhibition of growth at 10 µM (MDA-MB-435): 1.26%; inhibition of growth at 10 µM (K562): 15.5%; inhibition of growth at 10 µM (SNB-19): 25.4% |

— ChEMBL document CHEMBL4325889, “Natural products hybrids: 3,5,4'-Trimethoxystilbene-5,6,7-trimethoxyflavone chimeric analogs as potential cytotoxic agents against diverse human cancer cells” (Eur J Med Chem, 2019)
